Results gathered from unrelated publications.

| Compound | test system | conditions | quantity | result |
| --- | --- | --- | --- | --- |
| C[C@]12CC[C@H](O)CC1=CC[C@@H]1[C@@H]2CC[C@]2(C)C(n3cnc4ccccc43)=CC[C@@H]12.Cl | mouse, plasma | oral, 10 mg/kg | Tmax | 25.2 min |
| COc1ccc2[nH]cc(CCNc3nccc(Nc4cccc5c4ccn5C)n3)c2c1 | mouse, plasma | oral, 28.6 mg/kg | Tmax | 15 min |
| C=C(C)[C@@H]1CC[C@]2(NCCN3CCS(=O)(=O)CC3)CC[C@]3(C)[C@H](CC[C@@H]4[C@@]5(C)CC=C(C6=CC[C@@](COc7ncccc7C#N)(C(=O)O)CC6)C(C)(C)[C@@H]5CC[C@]43C)[C@@H]12 | human, plasma | oral, 100 mg, fed | Cmax | 390 ng/mL |
| CC[C@H](C)[C@H](NC(=O)[C@H](CC(C)C)NC(=O)[C@H](Cc1c[nH]c2ccccc12)NC(=O)[C@H](CCC(N)=O)NC(=O)[C@@H](NC(=O)[C@H](Cc1ccccc1)NC(=O)[C@H](C)NC(=O)[C@H](CCCCNC(=O)COCCOCCNC(=O)COCCOCCNC(=O)CC[C@H](NC(=O)CCCCCCCCCCCCCCCCCCC(=O)O)C(=O)O)NC(=O)[C@H](CCC(N)=O)NC(=O)[C@H](C)NC(=O)[C@@H](NC(=O)[C@H](CCCCN)NC(=O)[C@H](CC(=O)O)NC(=O)[C@H](CC(C)C)NC(=O)C(C)(C)NC(=O)[C@@H](NC(=O)[C@H](CO)NC(=O)[C@H](Cc1ccc(O)cc1)NC(=O)[C@H](CC(=O)O)NC(=O)[C@H](CO)NC(=O)[C@@H](NC(=O)[C@H](Cc1ccccc1)NC(=O)[C@@H](NC(=O)CNC(=O)[C@H](CCC(=O)O)NC(=O)C(C)(C)NC(=O)[C@@H](N)Cc1ccc(O)cc1)[C@@H](C)O)[C@@H](C)O)[C@@H](C)CC)[C@@H](C)CC)C(C)C)C(=O)N[C@@H](C)C(=O)NCC(=O)NCC(=O)N1CCC[C@H]1C(=O)N[C@@H](CO)C(=O)N[C@@H](CO)C(=O)NCC(=O)N[C@@H](C)C(=O)N1CCC[C@H]1C(=O)N1CCC[C@H]1C(=O)N1CCC[C@H]1C(=O)N[C@@H](CO)C(N)=O | human, plasma | subcutaneous, 0.5 mg, multiple doses, healthy volunteers | Cmax | 77.8 ng/mL |
| C[C@]12CC[C@H](n3ccnc3)CC1=CC[C@@H]1[C@@H]2CC[C@]2(C)C(n3cnc4ccccc43)=CC[C@@H]12.Cl | male CD-1 mouse, plasma | oral, 10 mg/kg | Tmax | 800 min |
| Cc1ccccc1C(=O)NN=Cc1ccc(O)c(Br)c1 | mouse, plasma | intraperitoneal, 1.6 mg/kg | Tmax | 30 min |
| N=c1c2c(-c3ccccc3)c(-c3ccccc3)n(Cc3ccccc3)c2ncn1[C@H]1CC[C@H](O)CC1 | Caco-2 | 3 µM, 2 h, pH 7.4 | efflux ratio | 10 |
| COc1cc2c(c(OC)c1OC)-c1ccc(OC)c(=O)cc1[C@@H](NC(C)=O)CC2 | Caco-2 |  | efflux ratio | 24.5 |
| N=C(N)NCCC[C@@H](NC(=O)[C@@H](N)Cc1ccccc1)C(=O)N[C@@H](Cc1ccccc1)C(=O)N[C@@H](CCCCN)C(N)=O | human, plasma | subcutaneous, 5 mg, multiple doses, once daily, patients | Cmax | 212 ng/mL |
| c1cc([C@H]2CC[C@]3(CC2)OO[C@]2(O3)C3CC4CC(C3)CC2C4)ccc1OCCN1CCOCC1 | human, plasma | oral, 400 mg, patients | Cmax | 732 ng/mL |
| C[C@H]1O[C@@H](O[C@H]2[C@@H](O)C[C@H](O[C@H]3[C@@H](O)C[C@H](O[C@H]4CC[C@@]5(C)[C@H](CC[C@@H]6[C@@H]5C[C@@H](O)[C@]5(C)[C@@H](C7=CC(=O)OC7)CC[C@]65O)C4)O[C@@H]3C)O[C@@H]2C)C[C@H](O)[C@@H]1O | Caco-2 | 10 µM, 1 h, pH 7.4 | efflux ratio | 5.33 |
| CC(=C/C=C/C(C)=C/C(=O)O)/C=C1\CCCc2ccccc21 | human, plasma | oral, 10 mg, single dose, fasted, healthy volunteers | Cmax | 55.9 ng/mL |
